# Results: ChEMBL document CHEMBL4311935, “Synthesis and antitumor activity of fluorouracil - oleanolic acid/ursolic acid/glycyrrhetinic acid conjugates” (Medchemcomm, 2019)
# The source made the active and inactive calls. The rule behind the calls is not given here.
# How the values were obtained:
# [1] = tested on: NCI/ADR-RES; assay: Cytotoxicity against human MCF7/ADR cells assessed as cell growth inhibition after 48 hrs by MTT assay; format: functional, cell-based
# [2] = tested on: A549; assay: Induction of cell cycle arrest in human A549 cells assessed as accumulation at G2 phase at 10 uM after 48 hrs by RNase/propidium iodide staining based flow cytometry analysis (reference value: 5.14 %); format: functional
# Outline: (§1)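 A549 cells were grown in dishes for 24 h, then treated at 0, 10, 15 or 20 μM for 48 h. Cells were washed in cold PBS, fixed in cold 75% ethanol and held at −20 °C for 36 h. They were then treated with RNase A (100 μg mL–1) for 30 min and stained with propidium iodide (1 mg mL–1 stock) for 10 min in the dark before flow cytometry.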
# [3] = tested on: A549; assay: Induction of apoptosis in human A549 cells assessed as early apoptotic cells at 20 uM after 48 hrs by AnnexinV-FITC/propidium iodide staining based flow cytometry analysis (reference value: 0.99 %); format: functional
# [4] = tested on: A549; assay: Induction of apoptosis in human A549 cells assessed as activation of caspase-8 at 20 uM using FITC-DEVD-FMK as substrate after 48 hrs by flow cytometric analysis (reference value: 9.76 %); format: functional
# [5] = tested on: Bel7402/5-FU; assay: Cytotoxicity against human Bel7402/5-FU cells assessed as cell growth inhibition after 48 hrs by MTT assay; format: functional, cell-based
# [6] = tested on: A549; assay: Induction of cell cycle arrest in human A549 cells assessed as accumulation at G1 phase at 10 uM after 48 hrs by RNase/propidium iodide staining based flow cytometry analysis (reference value: 70.63 %); format: functional; outline: as §1
# [7] = tested on: K562; assay: Cytotoxicity against human K562 cells assessed as cell growth inhibition after 48 hrs by MTT assay; format: functional, cell-based; conditions: K562, 48 h
# [8] = tested on: A549; assay: Induction of apoptosis in human A549 cells assessed as activation of caspase-8 at 10 uM using FITC-DEVD-FMK as substrate after 48 hrs by flow cytometric analysis (reference value: 9.76 %); format: functional
# [9] = tested on: A549; assay: Induction of apoptosis in human A549 cells assessed as stimulation of intracellular calcium influx by measuring fluorescence intensity at 10 to 15 uM after 48 hrs by Fluo-3/AM probe based flow cytometry analysis; format: functional, cell-based
# Outline: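 Cells were seeded in six-well plates for 24 h, then treated at 0, 10 or 15 μM for 48 h. They were harvested, washed three times in serum-free RPMI 1640 and loaded with Fluo-3 AM (0.5 μM) for 60 min. After two washes and resuspension in serum-free medium, fluorescence was measured immediately by flow cytometry.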
# [10] = tested on: A549/TR; assay: Cytotoxicity against human A549/T cells assessed as cell growth inhibition after 48 hrs by MTT assay; format: functional, cell-based
# [11] = tested on: A549; assay: Induction of apoptosis in human A549 cells assessed as activation of caspase-8 at 15 uM using FITC-DEVD-FMK as substrate after 48 hrs by flow cytometric analysis (reference value: 9.76 %); format: functional
# [12] = tested on: A549; assay: Induction of cell cycle arrest in human A549 cells assessed as accumulation at S phase at 10 uM after 48 hrs by RNase/propidium iodide staining based flow cytometry analysis (reference value: 24.23 %); format: functional; outline: as §1
# [13] = tested on: A549; assay: Induction of cell cycle arrest in human A549 cells assessed as accumulation at S phase at 20 uM after 48 hrs by RNase/propidium iodide staining based flow cytometry analysis (reference value: 24.23 %); format: functional; outline: as §1
# [14] = tested on: A549; assay: Induction of apoptosis in human A549 cells assessed as activation of caspase-3 at 20 uM using FITC-DEVD-FMK as substrate after 48 hrs by flow cytometric analysis (reference value: 5.99 %); format: functional
# [15] = tested on: A549; assay: Induction of cell cycle arrest in human A549 cells assessed as accumulation at G1 phase at 15 uM after 48 hrs by RNase/propidium iodide staining based flow cytometry analysis (reference value: 70.63 %); format: functional; outline: as §1
# [16] = tested on: A549; assay: Induction of apoptosis in human A549 cells assessed as late apoptotic cells at 15 uM after 48 hrs by AnnexinV-FITC/propidium iodide staining based flow cytometry analysis (reference value: 4.19 %); format: functional
# [17] = tested on: L02; assay: Cytotoxicity against human LO2 cells assessed as cell growth inhibition after 48 hrs by MTT assay; format: cell-based; conditions: L02, 48 h
# [18] = tested on: A549; assay: Induction of apoptosis in human A549 cells assessed as stimulation of ROS generation at 25 uM after 48 hrs by DCFH-DA staining-based flow cytometric analysis (reference value: 42.5 %); format: functional
# [19] = tested on: A549; assay: Induction of apoptosis in human A549 cells assessed as late apoptotic cells at 10 uM after 48 hrs by AnnexinV-FITC/propidium iodide staining based flow cytometry analysis (reference value: 4.19 %); format: functional
# [20] = tested on: A549; assay: Induction of cell cycle arrest in human A549 cells assessed as accumulation at G2 phase at 15 uM after 48 hrs by RNase/propidium iodide staining based flow cytometry analysis (reference value: 5.14 %); format: functional; outline: as §1
# [21] = tested on: A549; assay: Induction of apoptosis in human A549 cells assessed as activation of caspase-3 at 10 uM using FITC-DEVD-FMK as substrate after 48 hrs by flow cytometric analysis (reference value: 5.99 %); format: functional
# [22] = tested on: A549; assay: Induction of apoptosis in human A549 cells assessed as early apoptotic cells at 15 uM after 48 hrs by AnnexinV-FITC/propidium iodide staining based flow cytometry analysis (reference value: 0.99 %); format: functional
# [23] = tested on: A549; assay: Induction of apoptosis in human A549 cells assessed as early apoptotic cells at 10 uM after 48 hrs by AnnexinV-FITC/propidium iodide staining based flow cytometry analysis (reference value: 0.99 %); format: functional
# [24] = tested on: A549; assay: Induction of cell cycle arrest in human A549 cells assessed as accumulation at S phase at 15 uM after 48 hrs by RNase/propidium iodide staining based flow cytometry analysis (reference value: 24.23 %); format: functional; outline: as §1
# [25] = tested on: A549; assay: Induction of apoptosis in human A549 cells assessed as activation of caspase-3 at 15 uM using FITC-DEVD-FMK as substrate after 48 hrs by flow cytometric analysis (reference value: 5.99 %); format: functional
# [26] = tested on: K562/Adr; assay: Cytotoxicity against human K562/ADR cells assessed as cell growth inhibition after 48 hrs by MTT assay; format: functional, cell-based
# [27] = tested on: MCF7; assay: Cytotoxicity against human MCF7 cells assessed as cell growth inhibition after 48 hrs by MTT assay; format: functional, cell-based; conditions: MCF7, 48 h
# [28] = tested on: A549; assay: Induction of apoptosis in human A549 cells assessed as stimulation of ROS generation at 20 uM after 48 hrs by DCFH-DA staining-based flow cytometric analysis (reference value: 42.5 %); format: functional
# [29] = tested on: Bel-7402; assay: Cytotoxicity against human Bel7402 cells assessed as cell growth inhibition after 48 hrs by MTT assay; format: functional, cell-based; conditions: Bel-7402, 48 h
# [30] = tested on: A549; assay: Induction of cell cycle arrest in human A549 cells assessed as accumulation at G1 phase at 20 uM after 48 hrs by RNase/propidium iodide staining based flow cytometry analysis (reference value: 70.63 %); format: functional; outline: as §1
# [31] = tested on: A549; assay: Induction of apoptosis in human A549 cells assessed as late apoptotic cells at 20 uM after 48 hrs by AnnexinV-FITC/propidium iodide staining based flow cytometry analysis (reference value: 4.19 %); format: functional
# [32] = tested on: A549; assay: Cytotoxicity against human A549 cells assessed as cell growth inhibition after 48 hrs by MTT assay; format: functional, cell-based; conditions: A549, 48 h
# [33] = tested on: A549; assay: Induction of cell cycle arrest in human A549 cells assessed as accumulation at G2 phase at 20 uM after 48 hrs by RNase/propidium iodide staining based flow cytometry analysis (reference value: 5.14 %); format: functional; outline: as §1
smiles,measurement,setting,value
CC1(C)[C@@H](O)CC[C@]2(C)[C@H]3C(=O)C=C4[C@@H]5C[C@@](C)(C(=O)OCCCCCCCCn6cc(F)c(=O)[nH]c6=O)CC[C@]5(C)CC[C@@]4(C)[C@]3(C)CC[C@@H]12,IC50,[1],23.4 µM
same,Activity,[2],5.58%
same,Activity,[3],3.5%
same,Activity,[4],32.4%
same,IC50,[5],19.8 µM
same,Activity,[6],73.61%
same,IC50,[7],9.8 µM
same,Activity,[8],9.26%
same,Activity,[9],Active
same,IC50,[10],20.7 µM
same,Activity,[11],12.7%
same,Activity,[12],20.81%
same,Activity,[13],5.01%
same,Activity,[14],64.7%
same,Activity,[15],76.07%
same,Activity,[16],31.91%
same,IC50,[17],20.9 µM
same,Activity,[18],34.9%
same,Activity,[19],5.43%
same,Activity,[20],4.27%
same,Activity,[21],24.5%
same,Activity,[22],2.71%
same,Activity,[23],1.61%
same,Activity,[24],19.66%
same,Activity,[25],50.9%
same,IC50,[26],27 µM
same,IC50,[27],12.9 µM
same,Activity,[28],40.5%
same,IC50,[29],21 µM
same,Activity,[30],92.18%
same,Activity,[31],46.4%
same,IC50,[32],15.7 µM
same,Activity,[33],2.81%
